Results taken from ChEMBL document CHEMBL1121685, “Development of new mitomycin C and porfiromycin analogues” (J Med Chem, 1981).

Assays:
[1] = tested on: Mus musculus; experiment: Activity of compound dose of 4.5 mg/kg/day against Murine B-16 Melanocarcinoma in mice; assay type: functional
[2] = tested on: Mus musculus; experiment: Effect of compound on total white blood cell count in BDG1 male mice, after intraperitoneal administration at a dose of 50.9 mg/kg on day 7; assay type: functional
Outline: (§1)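 Single ip dose given on day 0 to BDG₁ male mice. Total white blood cell count measured on days 3, 5 and 7, expressed as % change from control. Highest dose was at the LD₅₀, or at twice the optimal dose where so footnoted. Significance reported at p ≤ 0.05 and p ≤ 0.01. D marks death of one or more mice.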

[3] = tested on: Mus musculus; experiment: Number of cured survivors, 45 days after administration of compound at a dose of 18 mg/kg/day in mice; assay type: functional
[4] = tested on: Mus musculus; experiment: Activity of compound dose of 18 mg/kg/day against Murine B-16 Melanocarcinoma in mice; assay type: functional
[5] = tested on: Mus musculus; experiment: Effect of compound on total white blood cell count in BDG1 male mice, after intraperitoneal administration at a dose of 22.2 mg/kg on day 3; assay type: functional
Outline: (§2)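 Single ip dose given on day 0 to BDG1 male mice over a descending dose series. Total white blood cell count is expressed as % change from untreated control on days 3, 5 and 7. Significance is flagged at p ≤ 0.05 and p ≤ 0.01.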

[6] = tested on: Mus musculus; experiment: Activity of compound dose of 36 mg/kg/day against Murine B-16 Melanocarcinoma in mice; assay type: functional
[7] = tested on: Mus musculus; experiment: Effect of compound on total white blood cell count in BDG1 male mice, after intraperitoneal administration at a dose 29.6 mg/kg on day 7; assay type: functional
Outline: (§3)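 BDG₁ male mice received a single ip dose on day 0. The dose series topped out at the LD₅₀ level, or at twice the optimal dose for some agents. Total white blood cell count was taken on days 3, 5 and 7 and expressed as % change from untreated controls. Significance was set at p ≤ 0.05 or p ≤ 0.01.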

[8] = tested on: Mus musculus; experiment: Effect of compound on total white blood cell count in BDG1 male mice, after intraperitoneal administration at a dose of 39.4 mg/kg on day 5; assay type: functional; outline: as §2
[9] = species: Mus musculus; experiment: Half-wave potential produced by the compound at their optimal dose; assay type: functional; parameters: unit not given here
[10] = tested on: Mus musculus; experiment: Effect of compound on total white blood cell count in BDG1 male mice, after intraperitoneal administration at a dose of 29.6 mg/kg on day 5; assay type: functional; outline: as §2
[11] = tested on: Mus musculus; experiment: Activity of compound dose of 2.25 mg/kg/day against Murine B-16 Melanocarcinoma in mice; assay type: functional
[12] = tested on: Mus musculus; experiment: Effect of compound on total white blood cell count in BDG1 male mice, after intraperitoneal administration at a dose of 22.2 mg/kg on day 7; assay type: functional; outline: as §2
[13] = tested on: Mus musculus; experiment: Effect of compound on total white blood cell count in BDG1 male mice, after intraperitoneal administration at a dose of 39.4 mg/kg on day 3; assay type: functional; outline: as §2
[14] = tested on: Mus musculus; experiment: Number of cured survivors, 45 days after administration of compound at a dose of 36 mg/kg/day in mice; assay type: functional
[15] = tested on: Mus musculus; experiment: Effect of compound on total white blood cell count in BDG1 male mice, after intraperitoneal administration at a dose of 50.9 mg/kg on day 3; assay type: functional; outline: as §1
[16] = tested on: Mus musculus; experiment: Effect of compound on total white blood cell count in BDG1 male mice, after intraperitoneal administration at a dose of 29.6 mg/kg on day 3; assay type: functional; outline: as §2
[17] = tested on: Mus musculus; experiment: Number of tumored survivors, 45 days after administration of compound at a dose of 18 mg/kg/day in mice; assay type: functional
[18] = species: Mus musculus; experiment: Degree of leukopenia produced by compound is assessed form Percent change in white cells on days 5; assay type: functional; outline: as §3
[19] = tested on: Mus musculus; experiment: Activity of compound dose of 1.13 mg/kg/day against Murine B-16 Melanocarcinoma in mice; assay type: functional
[20] = tested on: Mus musculus; experiment: Antitumor activity against P-388 murine leukemia cells in CDF1 female mice after intraperitoneal administration at the specified optimal dose of 12.8 mg/kg; assay type: functional
[21] = tested on: Mus musculus; experiment: Effect of compound on total white blood cell count in BDG1 male mice, after intraperitoneal administration at a dose of 22.2 mg/kg on day 5; assay type: functional; outline: as §2
[22] = tested on: Mus musculus; experiment: Activity of compound dose of 9 mg/kg/day against Murine B-16 Melanocarcinoma in mice; assay type: functional
[23] = tested on: Mus musculus; experiment: Minimum effective dose that show activity against P-388 murine leukemia cells in CDF1 female mice, after intraperitoneal administration (optimal dose is 12.8 mg/kg); assay type: functional; settings: P388, ip, read-out: MED
Outline: (§4)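 10⁶ P-388 ascites cells implanted ip in CDF₁ female mice. Six mice per dose, 10 saline-injected controls, and a concurrent mitomycin C reference group. %T/C = median survival time of treated/control × 100. MED is the lowest dose giving %T/C > 125. Therapeutic ratio = optimal dose/MED.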

[24] = Therapeutic ratio is expressed as ratio of optimal dose and minimum effective dose; assay type: ADME; settings: mouse; read-out: TR; outline: as §4
[25] = tested on: Mus musculus; experiment: Effect of compound on total white blood cell count in BDG1 male mice, after intraperitoneal administration at a dose of 6.4 mg/kg on day 7; assay type: functional; outline: as §1
[26] = tested on: Mus musculus; experiment: Minimum effective dose that show activity against P-388 murine leukemia cells in CDF1 female mice, after intraperitoneal administration (optimal dose is 6.4 mg/kg); assay type: functional; settings: P388, ip, read-out: MED; outline: as §4
[27] = tested on: Mus musculus; experiment: Antitumor activity against P-388 murine leukemia cells in CDF1 female mice after intraperitoneal administration at the specified optimal dose of 6.4 mg/kg; assay type: functional
[28] = tested on: Mus musculus; experiment: Effect of compound on total white blood cell count in BDG1 male mice, after intraperitoneal administration at a dose of 12.8 mg/kg on day 3 (highest dose was twice the optimal dose); assay type: functional; outline: as §3
[29] = tested on: Mus musculus; experiment: Effect of compound on total white blood cell count in BDG1 male mice, after intraperitoneal administration at a dose of 12.8 mg/kg on day 7 (highest dose was twice the optimal dose); assay type: functional
[30] = tested on: Mus musculus; experiment: Effect of compound on total white blood cell count in BDG1 male mice, after intraperitoneal administration at a dose of 12.8 mg/kg on day 5 (highest dose was twice the optimal dose); assay type: functional; outline: as §3
[31] = tested on: Mus musculus; experiment: Effect of compound on total white blood cell count in BDG1 male mice, after intraperitoneal administration at a dose of 6.4 mg/kg on day 5; assay type: functional; outline: as §1
[32] = tested on: Mus musculus; experiment: Effect of compound on total white blood cell count in BDG1 male mice, after intraperitoneal administration at a dose of 6.4 mg/kg on day 3; assay type: functional; outline: as §1
[33] = tested on: Mus musculus; experiment: Effect of compound on total white blood cell count in BDG1 male mice, after intraperitoneal administration at a dose of 2.55 mg/kg on day 3; assay type: functional; outline: as §2
[34] = tested on: Mus musculus; experiment: Effect of compound on total white blood cell count in BDG1 male mice, after intraperitoneal administration at a dose of 1.69 mg/kg on day 7; assay type: functional; outline: as §3
[35] = tested on: Mus musculus; experiment: Effect of compound on total white blood cell count in BDG1 male mice, after intraperitoneal administration at a dose of 2.55 mg/kg on day 5; assay type: functional; outline: as §2
[36] = tested on: Mus musculus; experiment: Effect of compound on total white blood cell count in BDG1 male mice, after intraperitoneal administration at a dose of 1.27 mg/kg on day 7; assay type: functional; outline: as §3
[37] = tested on: Mus musculus; experiment: Effect of compound on total white blood cell count in BDG1 male mice, after intraperitoneal administration at a dose of 2.55 mg/kg on day 7; assay type: functional; outline: as §2
[38] = tested on: Mus musculus; experiment: Minimum effective dose that show activity against P-388 murine leukemia cells in CDF1 female mice, after intraperitoneal administration (optimal dose is 1.6 mg/kg); assay type: functional; settings: P388, ip, read-out: MED
[39] = tested on: Mus musculus; experiment: Effect of compound on total white blood cell count in BDG1 male mice, after intraperitoneal administration at a dose of 3 mg/kg on day 5; assay type: functional; outline: as §2
[40] = tested on: Mus musculus; experiment: Effect of compound on total white blood cell count in BDG1 male mice, after intraperitoneal administration at a dose of 1.69 mg/kg on day 3; assay type: functional; outline: as §3
[41] = tested on: Mus musculus; experiment: Effect of compound on total white blood cell count in BDG1 male mice, after intraperitoneal administration at a dose of 1.27 mg/kg on day 3; assay type: functional; outline: as §3
[42] = tested on: Mus musculus; experiment: Effect of compound on total white blood cell count in BDG1 male mice, after intraperitoneal administration at a dose of 1.27 mg/kg on day 5; assay type: functional; outline: as §3
[43] = tested on: Mus musculus; experiment: Effect of compound on total white blood cell count in BDG1 male mice, after intraperitoneal administration at a dose of 3 mg/kg on day 7; assay type: functional; outline: as §2
[44] = tested on: Mus musculus; experiment: Antitumor activity against P-388 murine leukemia cells in CDF1 female mice after intraperitoneal administration at the specified optimal dose of 1.6 mg/kg; assay type: functional
[45] = tested on: Mus musculus; experiment: Effect of compound on total white blood cell count in BDG1 male mice, after intraperitoneal administration at a dose of 1.69 mg/kg on day 5; assay type: functional; outline: as §3
[46] = tested on: Mus musculus; experiment: Effect of compound on total white blood cell count in BDG1 male mice, after intraperitoneal administration at a dose of 3 mg/kg on day 3; assay type: functional; outline: as §2
[47] = species: Mus musculus; experiment: Degree of leukopenia produced by compound is assessed form Percent change in white cells on day 7; assay type: functional; outline: as §3
[48] = tested on: Mus musculus; experiment: Antitumor activity against P-388 murine leukemia cells in CDF1 female mice after intraperitoneal administration at the specified optimal dose of 51.2 mg/kg; assay type: functional

`COC12[C@@H]3N[C@@H]3CN1C1=C(C(=O)C(NCc3ccco3)=C(C)C1=O)[C@@H]2COC(N)=O` (some centres not stated) gave a T/C [1] of 170%, a Change [2] of -64% and a Survivors [3] of 3. The T/C [4] was 219%, the Change [5] was -70% and the T/C [6] was 247%. The Change [7] was 0%, the Change [8] was -74% and the E1/2 [9] was -0.39. It also gave a Change [10] of -67%, a T/C [11] of 148% and a Change [12] of -1%. For the same compound, the Change [13] was -84%, the Survivors [14] was 6 and the Change [15] was -76%. It also gave a Change [16] of -78%, a Survivors [17] of 1 and a Change [18] of -54%. For the same compound, the T/C [19] was 125%, the T/C [20] was 276% and the Change [21] was 62%. For the same compound, the T/C [22] was 186%, the minimal effective dose [23] was under 0.4 mg/kg and the selectivity ratio [24] was over 32.
Work on `C=CCNC1=C(C)C(=O)C2=C(C1=O)[C@H](COC(N)=O)C1(OC)[C@@H]3N[C@@H]3CN21` (some centres not stated) yielded a Change [25] of -0.6%, a minimal effective dose [26] of 3.2 mg/kg and a T/C [27] of 150%. For the same compound, the Change [28] was -33%, the Change [29] was 6% and the Change [30] was -42%. The Change [31] was -37%, the Change [32] was -35% and the selectivity ratio [24] was 2.
`COC12[C@@H]3N[C@@H]3CN1C1=C(C(=O)C(N3CC3)=C(C)C1=O)[C@@H]2COC(N)=O` (some centres not stated) showed a Change [33] of 15%, a Change [34] of -11% and a Change [35] of 34%. It also gave a Change [36] of 3%, a Change [37] of 18% and an E1/2 [9] of -0.31. It also gave a minimal effective dose [38] of 0.025 mg/kg, a Change [39] of 3% and a Change [40] of 16%. It also gave a Change [41] of -16%, a Change [42] of 27% and a Change [43] of 13%. It also gave a T/C [44] of 266%, a Change [45] of 9% and a Change [46] of -12%. The selectivity ratio [24] was 64 and the Change [47] was -11%.
Compound `COC12[C@@H](COC(N)=O)C3=C(C(=O)C(C)=C(NCCCl)C3=O)N1C[C@@H]1[C@H]2N1C` (some centres not stated) has a T/C [48] of 205% and a selectivity ratio [24] of 8.
